# Laboratory results taken from paper PMC3703767 (Virology, 2008).
# Assays:
# [1] = system: Hu/NoV/GI.1/Norwalk virus/1968/US 5′ ORF1 sequence; test: Luciferase reporter assay, Norwalk leader; type: biochemical, human norovirus; settings: target with 1 mismatch to Noro 1.1; luciferase signal
# Summary of the method: (§1)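 In vitro translation in nuclease-treated rabbit reticulocyte lysate. The target 5′-end leader sits upstream of firefly luciferase; RNA is T7-transcribed from NotI-cut plasmid (1 nM final). Test compound is added at 0.01–83 μM final, and reactions run 75 min at 37 °C, then are chilled on ice. Percent inhibition is calculated from luciferase signal versus no-compound reaction. Each assay was run at least twice, by two investigators in separate labs.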
# [2] = system: Hu/NoV/GII.4/CN3050/1998/USA 5′ ORF1 sequence; test: Luciferase reporter assay, CN3050 leader; type: biochemical, human norovirus
# Summary of the method: as §1
# [3] = system: Laboratory variant 3 5′ ORF1 sequence; test: Luciferase reporter assay, Laboratory variant 3 leader; type: biochemical
# Summary of the method: as §1
# [4] = system: Laboratory variant 1 5′ ORF1 sequence; test: Luciferase reporter assay, Laboratory variant 1 leader; type: biochemical
# Summary of the method: as §1
# [5] = system: Bo/NoV/GIII.1/Jena/1998/DEU 5′ ORF1 sequence; test: Luciferase reporter assay, Jena bovine norovirus leader; type: biochemical
# Summary of the method: as §1
# [6] = system: Norwalk virus replicon in HG23 cells; test: Norwalk virus RNA in replicon-bearing HG23 cells; type: cell-based; settings: 16 μM, quantitative real-time RT-PCR, data not shown
# Summary of the method: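 HG23 replicon cells were electroporated with 16 μM test compound and incubated 5 days at 37 °C. Replicon RNA in treated and untreated cells was then quantified by single-step real-time RT-PCR with a standard curve in each run. Cycling: 45 °C 30 min, 95 °C 10 min, then 45 cycles of 95 °C 30 s, 50 °C 1 min, 72 °C 30 s.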
# [7] = system: Hu/NoV/GI.2/Southampton/1991/UK 5′ ORF1 sequence; test: Luciferase reporter assay, Southampton leader; type: biochemical, human norovirus; settings: target with 0 mismatches to Noro 1.1; luciferase signal
# Summary of the method: as §1
# [8] = system: Hu/No.V/GII.4/Lordsdale/1993/UK 5′ ORF1 sequence; test: Luciferase reporter assay, Lordsdale leader; type: biochemical, human norovirus
# Summary of the method: as §1
# [9] = system: Hu/NoV/GI.6/WUG1/2000/JP 5′ ORF1 sequence; test: Luciferase reporter assay, WUG1 leader; type: biochemical, human norovirus; settings: target with 1 mismatch to Noro 1.1; luciferase signal
# Summary of the method: as §1
# [10] = system: Norwalk virus replicon in HG23 cells; test: PMO inhibition of norovirus protein expression in replicon cell line HG23; type: cell-based; settings: 16 μM, 5-day incubation, immunofluorescence
# Summary of the method: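 HG23 cells (Huh-7-derived Norwalk replicon line, DMEM/10% FBS/0.25 mg/ml neomycin) received 16 μM unconjugated morpholino by nucleofection (solution L, program A020). A total of 2×10^6 cells were seeded and incubated 5 days at 37 °C. Cells were then fixed in ice-cold methanol and analysed by immunofluorescence with guinea pig antisera against Norwalk VP1 and RdRP.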
# [11] = system: Hu/NoV/GII.12/CN2753/1998/USA 5′ ORF1 sequence; test: Luciferase reporter assay, CN2753 leader; type: biochemical, human norovirus; settings: target with 2 mismatches to Noro 1.1; luciferase signal
# Summary of the method: as §1
# [12] = system: Laboratory variant 2 5′ ORF1 sequence; test: Luciferase reporter assay, Laboratory variant 2 leader; type: biochemical
# Summary of the method: as §1
# [13] = system: MNV-1; test: Mouse norovirus PPMO inhibition assay in RAW264.7 cells; type: cell-based, murine norovirus
# Summary of the method: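 RAW264.7 cells (2×10^5/well) were seeded and incubated overnight, then rinsed and exposed 4 h to test compound in plain DMEM (8 replicate wells). They were rinsed again and infected with MNV-1.CW1 for 2 h at 37 °C, then kept 3 days at 37 °C. Wells were formalin-fixed and stained with crystal violet; methanol-eluted stain was read at A570. Variants used fixed compound with 10-fold virus dilutions (20–2×10^5 PFU/well), or 1.25–80 μM compound with 2×10^4 PFU/well. % lysis = ([treated]−[treated+infected])/[treated]×100.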
# [14] = target with 6 mismatches to Noro 1.1, luciferase signal
sequence,measurement,setting,value
CGACGCCATCATCATTCAC [Noro 1.1],Outcome of in vitro assay,[1],"Inhibition (Inhibition defined as > 60% reduction of protein synthesis, as defined by luciferase signal.)"
same,inhibition of translation achieved,[2]; GII.4 variant,100%
same,Outcome of in vitro assay,"[2]; target with 3 mismatches to Noro 1.1, luciferase signal","Inhibition (Inhibition defined as > 60% reduction of protein synthesis, as defined by luciferase signal.)"
same,inhibition of translation,"[3]; LabVar3, 6 nucleotide differences, data not shown",completely failed to inhibit translation
same,Outcome of in vitro assay,[3]; [14],No inhibition
same,inhibition of translation,"[4]; LabVar 1, 4 nucleotide changes",less efficiently
same,Outcome of in vitro assay,"[4]; target with 4 mismatches to Noro 1.1, luciferase signal","Inhibition (Inhibition defined as > 60% reduction of protein synthesis, as defined by luciferase signal.)"
same,maximal inhibition achieved,"[5]; range of concentrations tested, 0.01 to 83 μM",≤ 57%
same,Outcome of in vitro assay,[5]; [14],No inhibition
same,Norwalk virus RNA level,[6],did not see a significant reduction in RNA
same,Outcome of in vitro assay,[7],"Inhibition (Inhibition defined as > 60% reduction of protein synthesis, as defined by luciferase signal.)"
same,inhibition of translation achieved,[8]; GII.4 variant,100%
same,Outcome of in vitro assay,"[8]; target with 2 mismatches to Noro 1.1, luciferase signal","Inhibition (Inhibition defined as > 60% reduction of protein synthesis, as defined by luciferase signal.)"
same,Outcome of in vitro assay,[9],"Inhibition (Inhibition defined as > 60% reduction of protein synthesis, as defined by luciferase signal.)"
same,Norwalk virus protein translation in HG23 cells,[10],effectively inhibited norovirus protein translation
same,Outcome of in vitro assay,[11],"Inhibition (Inhibition defined as > 60% reduction of protein synthesis, as defined by luciferase signal.)"
same,inhibition of translation,"[12]; LabVar 2, 5 nucleotide changes",less efficiently
same,Outcome of in vitro assay,"[12]; target with 5 mismatches to Noro 1.1, luciferase signal","Inhibition (Inhibition defined as > 60% reduction of protein synthesis, as defined by luciferase signal.)"
CGCAGAAGATGGCGTTGCCATCCTC [PPMO C],effectiveness in inhibiting viral replication,"[13]; 20 μM PPMO, 2 × 10^4 PFU/well MNV-1",70%
same,maximal dose of MNV-1 inhibited,"[13]; PPMO C 80 μM, MNV-1 20 to 2 × 10^5 PFU/well, 8 replicates",up to 2 × 10^5 PFU
CGTTGCCATCCTCATTTCAC [PPMO B],dose of MNV-1 whose replication is completely inhibited,"[13]; PPMO B 20 μM, MNV-1 20 to 2 × 10^5 PFU/well, 8 replicates",2 × 10^3 PFU
